Data from ChEMBL document CHEMBL1155677, “Inhibitory effects on HIV-1 protease of constituents from the wood of Xanthoceras sorbifolia” (J Nat Prod, 2000).

Legend:
Protease = Protease (Human immunodeficiency virus 1, UniProt Q9YQ12); test: Inhibition of HIV1 protease
Method in brief: (§1)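 HIV-1 protease inhibition was measured with a commercial HIV protease assay kit, which supplied both the enzyme and the reagents. Acetyl pepstatin from the same kit served as the positive control. The assay was run and percent inhibition calculated by a previously published procedure. Fractions were tested at 100 µg/mL.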

[1] = biological target: Protease (Human immunodeficiency virus 1) (UniProt Q9YQ12); test: Inhibition of HIV1 protease at 100 ug/ml; method in brief: as §1
Chain of Protease (Human immunodeficiency virus 1) (Q9YQ12 as listed by the source): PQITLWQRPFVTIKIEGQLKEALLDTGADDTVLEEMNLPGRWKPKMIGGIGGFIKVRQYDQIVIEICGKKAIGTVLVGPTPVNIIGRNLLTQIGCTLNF

Chain of Protease (Q9YQ12 whole entry): as the sequence (Q9YQ12 as listed by the source) above

Structure (SMILES)	IC50 (Protease)	inhibition [1]
CC(C)=CCC[C@H](C(=O)O)[C@@H]1CC[C@]2(C)C3=CC[C@@H]4[C@](C)(CC[C@H](O)[C@]4(C)CO)[C@H]3CC[C@@]12C	212 µM	53%
Oc1cc(O)c2c(c1)O[C@@]1(c3ccc(O)c(O)c3)Oc3cc(O)c4c(c3[C@@H]2[C@H]1O)O[C@H](c1ccc(O)c(O)c1)[C@H](O)C4 [PROANTHOCYANIDIN A2]	> 173 µM	-2%
CC(=O)OC[C@@]1(C)C(=O)CC[C@@]2(C)[C@H]1CC=C1[C@@H]2CC[C@@]2(C)[C@H]([C@H](CCC=C(C)C)C(=O)O)CC[C@]12C	> 195 µM	26%
CC(=O)N[C@H](C(=O)N[C@H](C(=O)N[C@@H](CC(C)C)[C@@H](O)CC(=O)N[C@@H](C)C(=O)N[C@@H](CC(C)C)[C@@H](O)CC(=O)O)C(C)C)C(C)C [ACETYLPEPSTATIN]	0.233 µM	100%
CC(C)=CCC[C@H](C(=O)O)[C@@H]1CC[C@]2(C)C3=CC[C@@H]4[C@](C)(CCC(=O)[C@]4(C)CO)[C@H]3CC[C@@]12C [XANTHOCERASIC ACID]	> 212 µM	14%
CC(C)=CCC[C@H](C(=O)O)[C@@H]1CC[C@]2(C)C3=CC[C@H]4C(C)(C)[C@@H](O)CC[C@]4(C)[C@H]3CC[C@@]12C	219 µM	50%
Oc1cc(O)c2c(c1)O[C@@]1(c3cc(O)c(O)c(O)c3)Oc3cc(O)c4c(c3[C@@H]2[C@H]1O)O[C@H](c1ccc(O)c(O)c1)[C@H](O)C4	118 µM	89%
CC(C)=CCC[C@H](C(=O)O)[C@@H]1CC[C@]2(C)C3=CC[C@H]4C(C)(C)C(=O)CC[C@]4(C)[C@H]3CC[C@@]12C	44 µM	90%
CC(C)=CCC[C@H](C(=O)O)[C@@H]1CC[C@]2(C)C3=CC[C@@H]4[C@](C)(CC[C@@H](O)[C@]4(C)CO)[C@H]3CC[C@@]12C	> 212 µM	26%
C=C(CC[C@@H](C)[C@H]1CC[C@@]2(C)[C@@H]3CC[C@H]4C(C)(C)[C@@H](O)CC[C@@]45C[C@@]35CC[C@]12C)C(C)C	> 227 µM	19%
CC1(C)CC[C@]2(C(=O)O)CC[C@]3(C)C(=CC[C@@H]4[C@@]5(C)CC[C@H](O)C(C)(C)[C@@H]5CC[C@]43C)[C@@H]2C1 [OLEANOLIC_ACID]	21.9 µM	96%
